{"source": "ChEMBL document CHEMBL4673366", "about": "“Cyclic Phosphopantothenic Acid Prodrugs for Treatment of Pantothenate Kinase-Associated Neurodegeneration” (J Med Chem, 2020)", "key": {"[1]": {"assay": "Induction of Coenzyme A regeneration in human IMR-32 PANK2 knockdown cells at 50 uM for 24 hrs by HPLC analysis relative to control", "assay_type": "functional", "summary_of_the_method": "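PANK2-knockout neuroblastoma cells were grown in MEM with 10% FBS and 1 µg/mL puromycin and seeded at 0.2×10⁶ cells/well. After 72 h, they were dosed at 50 µM in DMSO (final 0.1%) at 37 °C. Washed, frozen pellets were reconstituted in ammonium acetate (pH 5.1) with internal standard, and free CoA was measured by LC-MS/MS. Intracellular volume was taken as 2 µL/10⁶ cells; results are fold over vehicle-treated cells.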"}, "IMR-32 [2]": {"system": "IMR-32", "assay": "Increase in histone H3 acetylation in human IMR-32 PANK2 knockdown cells at 50 uM for 48 hrs by Western blot analysis", "assay_type": "functional"}, "IMR-32 [3]": {"system": "IMR-32", "assay": "Decrease in lipid droplet content in human IMR-32 PANK2 knockdown cells at 10 uM for 48 hrs by Nile red staining based inverted microscopic analysis", "assay_type": "functional", "summary_of_the_method": "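PANK2-knockout neuroblastoma cells were treated for 48 h, then fixed and stained with 100 ng/mL Nile Red. Cells were imaged on an inverted microscope at 60×, and lipid droplet content was quantified by plate fluorimetry. Data are mean ± sd of two biological replicates, each in duplicate; two-tailed paired Student's t-test.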"}, "[4]": {"assay": "Effect on free coenzyme A level in C57BL6 mouse brain at 500 mg/kg, po administered as single dose measured after 6 hr UPLC quadrupole-time-of-flight mass spectrometry (Rvb =100%)", "assay_type": "functional", "summary_of_the_method": "(§1)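 C57BL6 mice, three per time point, received one oral 500 mg/kg dose of isotopically labeled prodrug, and brains were taken at 0, 1, 6 and 24 h. Brains were homogenized in water (3 mL/g), protein was precipitated with MeOH, and dried supernatant was reconstituted in 10 mM ammonium acetate (pH ~5). Analysis was UPLC-QTOF MS in positive ESI, scoring labeled CoA (+6, +4 amu) as a share of free CoA.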"}, "[5]": {"assay": "Effect on free coenzyme A level in C57BL6 mouse brain at 500 mg/kg, po administered as single dose measured after 24 hrs UPLC quadrupole-time-of-flight mass spectrometry (Rvb =100%)", "assay_type": "functional", "summary_of_the_method": "as §1"}, "[6]": {"assay": "Effect on free coenzyme A level in C57BL6 mouse brain at 500 mg/kg, po administered as single dose measured after 1 hr UPLC quadrupole-time-of-flight mass spectrometry (Rvb =100%)", "assay_type": "functional", "summary_of_the_method": "as §1"}, "IMR-32 [7]": {"system": "IMR-32", "assay": "Increase in tubulin acetylation in human IMR-32 PANK2 knockdown cells at 50 uM for 48 hrs by Western blot analysis", "assay_type": "functional"}}, "note": "Active and inactive are the calls of the source. No cut-off for these calls is given here."}
{"smiles": "COC(=O)CCNC(=O)[C@@H]1OP(=O)(OCOC(=O)C(C)(C)C)OCC1(C)C", "note": "(mixture of isomers)", "values": [{"measurement": "fold change (FC)", "setting": "[1]", "result": 180}, {"measurement": "Activity", "setting": "IMR-32 [2]", "result": "Active"}, {"measurement": "inhibition", "setting": "IMR-32 [3]", "result": "Active"}, {"measurement": "Activity", "setting": "[4]", "result": 92, "unit": "%"}, {"measurement": "Activity", "setting": "[5]", "result": 85, "unit": "%"}, {"measurement": "Activity", "setting": "[6]", "result": 100, "unit": "%"}, {"measurement": "Activity", "setting": "IMR-32 [7]", "result": "Active"}]}
